What was measured:
Format in all cases: functional
BT-549 = assay: Growth inhibition of human BT549 cells at 1 nM after 96 hrs by MTT assay; set-up: scale not given: the % may be the effect or the level left
A498 = assay: Growth inhibition of human A498 cells at 1 nM after 96 hrs by MTT assay; set-up: scale not given: the % may be the effect or the level left
786-0 = assay: Growth inhibition of human 786-0 cells at 10 uM after 96 hrs by MTT assay; set-up: scale not given: the % may be the effect or the level left
SK-OV-3 [1] = assay: Growth inhibition of human SKOV3 cells at 10 uM after 96 hrs by MTT assay; set-up: scale not given: the % may be the effect or the level left
NCI/ADR-RES = assay: Growth inhibition of human NCI/ADR-RES cells at 10 uM after 96 hrs by MTT assay; set-up: scale not given: the % may be the effect or the level left
OVCAR-4 = assay: Growth inhibition of human OVCAR4 cells at 10 uM after 96 hrs by MTT assay; set-up: scale not given: the % may be the effect or the level left
OVCAR-3 [2] = assay: Growth inhibition of human OVCAR-3 cells at 10 uM after 96 hrs by MTT assay; set-up: scale not given: the % may be the effect or the level left
IGROV-1 [3] = assay: Growth inhibition of human IGROV1 cells at 10 uM after 96 hrs by MTT assay; set-up: scale not given: the % may be the effect or the level left
MDA-MB-435 [4] = assay: Growth inhibition of human MDA-MB-435 cells at 10 uM after 96 hrs by MTT assay; set-up: scale not given: the % may be the effect or the level left
Malme-3M [5] = assay: Growth inhibition of human MALME-3M cells at 10 uM after 96 hrs by MTT assay; set-up: scale not given: the % may be the effect or the level left
SF-268 = assay: Growth inhibition of human SF268 cells at 10 uM after 96 hrs by MTT assay; set-up: scale not given: the % may be the effect or the level left
MOLT-4 = assay: Growth inhibition of human MOLT4 cells at 10 uM after 96 hrs by MTT assay; set-up: scale not given: the % may be the effect or the level left
KM12 = assay: Growth inhibition of human KM12 cells after 96 hrs by MTT assay; conditions: KM12, 96 h
In short: (§1)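 Run in the NCI 60 human tumour cell line panel as a five-dose assay. GI50 and LC50 were reported for each cell line.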

LOX IMVI = assay: Growth inhibition of human LOXIMVI cells after 96 hrs by MTT assay; in short: as §1
Malme-3M [6] = assay: Growth inhibition of human MALME-3M cells after 96 hrs by MTT assay; in short: as §1
MDA-MB-435 [7] = assay: Growth inhibition of human MDA-MB-435 cells after 96 hrs by MTT assay; conditions: MDA-MB-435, 96 h; in short: as §1
UACC-62 = assay: Growth inhibition of human UACC62 cells after 96 hrs by MTT assay; conditions: UACC-62, 96 h
In short: (§2)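 Tested in the NCI 60-cell-line panel in five-dose format; GI50 and LC50 values reported for each cell line.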

OVCAR-3 [8] = assay: Growth inhibition of human OVCAR-3 cells after 96 hrs by MTT assay; conditions: OVCAR-3, 96 h; in short: as §2
CAKI-1 = assay: Growth inhibition of human Caki1 cells after 96 hrs by MTT assay; conditions: CAKI-1, 96 h
T47D [9] = assay: Growth inhibition of human T47D cells after 96 hrs by MTT assay; in short: as §2
[10] = Growth inhibition of human […] cells after 96 hrs by MTT assay; in short: as §2
T47D [11] = assay: Growth inhibition of human T47D cells at 1 uM after 96 hrs by MTT assay; set-up: scale not given: the % may be the effect or the level left
MCF7 = assay: Growth inhibition of human MCF7 cells at 1 uM after 96 hrs by MTT assay; set-up: scale not given: the % may be the effect or the level left
MDA-MB-231 = assay: Growth inhibition of human MDA-MB-231 cells at 100 nM after 96 hrs by MTT assay; set-up: scale not given: the % may be the effect or the level left
SK-OV-3 [12] = assay: Growth inhibition of human SKOV3 cells at 100 nM after 96 hrs by MTT assay; set-up: scale not given: the % may be the effect or the level left
SNB-75 = assay: Growth inhibition of human SNB75 cells at 100 nM after 96 hrs by MTT assay; set-up: scale not given: the % may be the effect or the level left
HCT-15 = assay: Growth inhibition of human HCT15 cells at 100 nM after 96 hrs by MTT assay; set-up: scale not given: the % may be the effect or the level left
A549 = assay: Growth inhibition of human A549 cells at 100 nM after 96 hrs by MTT assay; set-up: scale not given: the % may be the effect or the level left
SK-OV-3 [13] = assay: Growth inhibition of human SKOV3 cells at 10 nM after 96 hrs by MTT assay; set-up: scale not given: the % may be the effect or the level left
HCC 2998 [14] = assay: Growth inhibition of human HCC2998 cells at 10 nM after 96 hrs by MTT assay; set-up: scale not given: the % may be the effect or the level left
COLO 205 = assay: Growth inhibition of human COLO205 cells at 10 nM after 96 hrs by MTT assay; set-up: scale not given: the % may be the effect or the level left
NCI-H522 = assay: Growth inhibition of human NCI-H522 cells at 10 nM after 96 hrs by MTT assay; set-up: scale not given: the % may be the effect or the level left
OVCAR-3 [15] = assay: Growth inhibition of human OVCAR-3 cells at 1 uM after 96 hrs by MTT assay; set-up: scale not given: the % may be the effect or the level left
IGROV-1 [16] = assay: Growth inhibition of human IGROV1 cells at 1 uM after 96 hrs by MTT assay; set-up: scale not given: the % may be the effect or the level left
SF-539 = assay: Growth inhibition of human SF539 cells at 1 uM after 96 hrs by MTT assay; set-up: scale not given: the % may be the effect or the level left
HT-29 = assay: Growth inhibition of human HT-29 cells at 1 uM after 96 hrs by MTT assay; set-up: scale not given: the % may be the effect or the level left
HCC 2998 [17] = assay: Growth inhibition of human HCC2998 cells at 1 uM after 96 hrs by MTT assay; set-up: scale not given: the % may be the effect or the level left
HOP-62 = assay: Growth inhibition of human HOP62 cells at 1 uM after 96 hrs by MTT assay; set-up: scale not given: the % may be the effect or the level left
[18] = Growth inhibition of human RPMI8266 cells at 1 uM after 96 hrs by MTT assay; set-up: scale not given: the % may be the effect or the level left
[19] = read-out: Log10GI50 (converted)
[20] = read-out: Log10LC50 (converted)
[21] = read-out: LC50 (the source's name)

## C=C(C)[C@H]1CC=C(C)C2=CO[C@@H](c3ccccc3F)[C@@H]21
BT-549
  Activity: 97%
A498
  Activity: 82%
786-0
  Activity: 93.62%
SK-OV-3 [1]
  Activity: 93.49%
NCI/ADR-RES
  Activity: 108.3%
OVCAR-4
  Activity: 88.01%
OVCAR-3 [2]
  Activity: 115.72%
IGROV-1 [3]
  Activity: 65.74%
MDA-MB-435 [4]
  Activity: 109.16%
Malme-3M [5]
  Activity: 101.14%
SF-268
  Activity: 105.37%
MOLT-4
  Activity: 74.3%
KM12; read-out: GI50
  GI50: 4.02 µM
KM12; read-out: LC50
  LC50: 40.4 µM
KM12; [19]
  GI50: 3.98 µM
KM12; [20]
  LC50: 40.7 µM
KM12; read-out: Log10TGI (converted)
  TGI: 15.8 µM
KM12; read-out: TGI
  TGI: 15.7 µM
LOX IMVI; read-out: GI50
  GI50: 4.3 µM
LOX IMVI; [21]
  CC50: 55.4 µM
LOX IMVI; [19]
  GI50: 4.27 µM
LOX IMVI; [20]
  CC50: 55 µM
LOX IMVI; read-out: Log10TGI (converted)
  TGI: 20 µM
LOX IMVI; read-out: TGI
  TGI: 19.8 µM
Malme-3M [6]; read-out: GI50
  GI50: 2.78 µM
Malme-3M [6]; [21]
  CC50: 43.8 µM
Malme-3M [6]; [19]
  GI50: 2.75 µM
Malme-3M [6]; [20]
  CC50: 43.7 µM
Malme-3M [6]; read-out: Log10TGI (converted)
  TGI: 15.1 µM
Malme-3M [6]; read-out: TGI
  TGI: 15.1 µM
MDA-MB-435 [7]; read-out: GI50
  GI50: 2.65 µM
MDA-MB-435 [7]; read-out: LC50
  LC50: 66.3 µM
MDA-MB-435 [7]; [19]
  GI50: 2.63 µM
MDA-MB-435 [7]; [20]
  LC50: 66.1 µM
MDA-MB-435 [7]; read-out: Log10TGI (converted)
  TGI: 11.5 µM
MDA-MB-435 [7]; read-out: TGI
  TGI: 11.4 µM
UACC-62; read-out: GI50
  GI50: 3.31 µM
UACC-62; [21]
  CC50: 51.5 µM
UACC-62; [19]
  GI50: 3.31 µM
UACC-62; [20]
  CC50: 51.3 µM
UACC-62; read-out: Log10TGI (converted)
  TGI: 18.2 µM
UACC-62; read-out: TGI
  TGI: 18.3 µM
OVCAR-3 [8]; read-out: GI50
  GI50: 3.24 µM
OVCAR-3 [8]; [21]
  CC50: 36.5 µM
OVCAR-3 [8]; [19]
  GI50: 3.24 µM
OVCAR-3 [8]; [20]
  CC50: 36.3 µM
OVCAR-3 [8]; read-out: Log10TGI (converted)
  TGI: 12.9 µM
OVCAR-3 [8]; read-out: TGI
  TGI: 12.8 µM
CAKI-1; read-out: GI50
  GI50: 5.5 µM
CAKI-1; [21]
  CC50: > 100 µM
CAKI-1; [19]
  GI50: 5.5 µM
CAKI-1; [20]
  CC50: > 100 µM
CAKI-1; read-out: Log10TGI (converted)
  TGI: 39.8 µM
CAKI-1; read-out: TGI
  TGI: 39.8 µM
T47D [9]; read-out: GI50
  GI50: 2.24 µM
T47D [9]; [21]
  CC50: > 100 µM
T47D [9]; [19]
  GI50: 2.24 µM
T47D [9]; [20]
  CC50: > 100 µM
T47D [9]; read-out: Log10TGI (converted)
  TGI: 11 µM
T47D [9]; read-out: TGI
  TGI: 11.1 µM
[10]; read-out: GI50
  GI50: 0.148 µM
[10]; [21]
  CC50: 9.36 µM
[10]; [19]
  GI50: 0.148 µM
[10]; [20]
  CC50: 9.33 µM
[10]; read-out: Log10TGI (converted)
  TGI: 2 µM
[10]; read-out: TGI
  TGI: 2.01 µM
T47D [11]
  Activity: 2%
MCF7
  Activity: 26%
MDA-MB-231
  Activity: 81%
SK-OV-3 [12]
  Activity: 98%
SNB-75
  Activity: 84%
HCT-15
  Activity: 84%
A549
  Activity: 95%
SK-OV-3 [13]
  Activity: 100%
HCC 2998 [14]
  Activity: 89%
COLO 205
  Activity: 84%
NCI-H522
  Activity: 77%
OVCAR-3 [15]
  Activity: 12%
IGROV-1 [16]
  Activity: 56%
SF-539
  Activity: 43%
HT-29
  Activity: 22%
HCC 2998 [17]
  Activity: 39%
HOP-62
  Activity: 51%
[18]
  Activity: -52%

Reference: ChEMBL document CHEMBL1153726, “Synthesis and anticancer activity of sclerophytin-inspired hydroisobenzofurans” (Bioorg Med Chem Lett, 2009)
